{"source": "ChEMBL document CHEMBL5715950", "about": "“Characterization of molecular and cellular functions of the cyclin-dependent kinase CDK9 using a novel specific inhibitor” (Br J Pharmacol, 2014)", "key": {"[1]": {"target": "Cyclin-dependent kinase 1/cyclin B1 (Homo sapiens, UniProt P06493)", "sequence (P06493 whole entry)": "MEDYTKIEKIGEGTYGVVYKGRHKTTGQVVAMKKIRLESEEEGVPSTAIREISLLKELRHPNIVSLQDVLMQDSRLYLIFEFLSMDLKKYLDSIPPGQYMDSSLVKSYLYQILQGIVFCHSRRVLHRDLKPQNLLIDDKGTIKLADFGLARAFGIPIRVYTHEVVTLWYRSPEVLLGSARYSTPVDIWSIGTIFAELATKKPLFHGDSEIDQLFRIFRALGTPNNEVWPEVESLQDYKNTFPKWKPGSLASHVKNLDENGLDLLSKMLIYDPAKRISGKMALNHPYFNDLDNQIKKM", "sequence (P14635 whole entry, further chain)": "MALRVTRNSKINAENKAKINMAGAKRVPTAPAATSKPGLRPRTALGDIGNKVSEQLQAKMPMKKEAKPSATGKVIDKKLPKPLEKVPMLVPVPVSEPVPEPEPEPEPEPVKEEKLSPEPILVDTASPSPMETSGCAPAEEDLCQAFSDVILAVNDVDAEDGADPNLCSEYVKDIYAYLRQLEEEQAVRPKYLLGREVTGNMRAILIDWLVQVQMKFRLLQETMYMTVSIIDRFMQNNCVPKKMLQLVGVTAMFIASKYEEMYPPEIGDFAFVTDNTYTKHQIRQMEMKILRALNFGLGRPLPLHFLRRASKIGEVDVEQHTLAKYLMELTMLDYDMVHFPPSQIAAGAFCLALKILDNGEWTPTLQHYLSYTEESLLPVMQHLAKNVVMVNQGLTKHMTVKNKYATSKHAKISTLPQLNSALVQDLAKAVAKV", "test": "Inhibition of CDK1/Cyclin B1 (unknown origin) using ULight MBP peptide as substrate in presence of ATP incubated for 1 hr by FRET based LANCE Ultra KinaSelect screen assay", "assay_type": "protein-complex assay", "in_short": "(§1)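 Time-resolved FRET kinase assay with purified CDK-cyclin pairs. ULight MBP peptide substrate was 50 nM final. Buffer was 50 mM HEPES-KOH pH 7.5, 10 mM MgCl2, 1 mM EGTA and 2 mM DTT, with ATP at each kinase's KM (CDK2-cyclin A 3 μM). Reactions ran 1 h at room temperature, then 2 nM Eu-labelled anti-phospho antibody was added for detection. IC50 given as mean ± SD.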"}, "[2]": {"test": "Selectivity ratio of IC50 for inhibition of CDK9/Cyclin T1 (unknown origin) to IC50 for inhibition of CDK1/Cyclin B1 (unknown origin)"}, "[3]": {"target": "Cyclin-dependent kinase 9 (Homo sapiens) (UniProt P50750)", "sequence (P50750 whole entry)": "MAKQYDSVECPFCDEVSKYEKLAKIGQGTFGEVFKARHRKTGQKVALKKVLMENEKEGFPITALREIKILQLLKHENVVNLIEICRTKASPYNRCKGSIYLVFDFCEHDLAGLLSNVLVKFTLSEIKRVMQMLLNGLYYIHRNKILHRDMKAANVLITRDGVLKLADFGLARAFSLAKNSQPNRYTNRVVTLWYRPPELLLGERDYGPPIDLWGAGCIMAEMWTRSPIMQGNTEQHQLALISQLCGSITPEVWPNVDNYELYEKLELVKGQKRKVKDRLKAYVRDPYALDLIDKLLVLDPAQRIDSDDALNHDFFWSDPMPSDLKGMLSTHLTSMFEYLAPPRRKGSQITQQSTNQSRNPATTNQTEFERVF", "test": "Inhibition of CDK9 in human HeLa cells assessed as downregulation of Serine 7 phosphorylation at 10 uM incubated for 60 mins by Western blotting analysis", "assay_type": "cell-based"}, "[4]": {"target": "Glycogen synthase kinase-3 alpha (Homo sapiens, UniProt P49840)", "sequence (P49840 2-483 limits assumed)": "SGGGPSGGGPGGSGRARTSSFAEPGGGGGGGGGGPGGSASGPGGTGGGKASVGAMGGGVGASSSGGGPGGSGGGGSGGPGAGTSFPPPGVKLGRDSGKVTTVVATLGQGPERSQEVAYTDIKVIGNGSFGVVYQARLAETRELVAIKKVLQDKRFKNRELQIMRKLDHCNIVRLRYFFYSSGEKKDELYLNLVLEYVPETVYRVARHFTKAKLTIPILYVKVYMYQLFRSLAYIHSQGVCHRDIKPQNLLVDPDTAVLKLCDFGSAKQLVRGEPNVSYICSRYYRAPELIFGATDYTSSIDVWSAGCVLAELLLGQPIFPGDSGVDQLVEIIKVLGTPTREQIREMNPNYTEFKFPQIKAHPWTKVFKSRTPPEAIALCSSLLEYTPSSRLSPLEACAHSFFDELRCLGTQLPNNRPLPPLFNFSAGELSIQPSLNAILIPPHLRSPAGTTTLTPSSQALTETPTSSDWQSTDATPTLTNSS", "test": "Inhibition of GSK3A (unknown origin) assessed as residual activity at 10 uM incubated for 120 mins in presence of 33P-ATP by radiometric kinase assay relative to control"}, "CDK6/cyclin D3": {"target": "CDK6/cyclin D3 (Homo sapiens, UniProt Q00534)", "sequence (P30281 whole entry)": "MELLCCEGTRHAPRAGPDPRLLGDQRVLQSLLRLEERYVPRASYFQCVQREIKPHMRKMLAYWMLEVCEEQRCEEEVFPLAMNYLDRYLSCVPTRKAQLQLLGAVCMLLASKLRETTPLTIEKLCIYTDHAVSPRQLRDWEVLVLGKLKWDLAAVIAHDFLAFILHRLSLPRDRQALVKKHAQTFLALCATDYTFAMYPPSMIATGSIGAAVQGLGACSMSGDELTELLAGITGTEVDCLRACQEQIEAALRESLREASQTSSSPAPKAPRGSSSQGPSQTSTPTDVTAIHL", "sequence (Q00534 whole entry)": "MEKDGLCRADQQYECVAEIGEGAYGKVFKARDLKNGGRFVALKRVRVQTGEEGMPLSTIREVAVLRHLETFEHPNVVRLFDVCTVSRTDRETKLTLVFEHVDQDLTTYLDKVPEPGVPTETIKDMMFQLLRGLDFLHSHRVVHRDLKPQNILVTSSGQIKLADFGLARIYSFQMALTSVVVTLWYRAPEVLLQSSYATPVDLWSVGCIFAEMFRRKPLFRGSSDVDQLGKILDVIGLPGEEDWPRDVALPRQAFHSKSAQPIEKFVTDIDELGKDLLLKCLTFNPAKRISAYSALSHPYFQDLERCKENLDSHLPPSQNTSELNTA", "test": "Inhibition of CDK6/Cyclin D3 (unknown origin) using ULight MBP peptide as substrate in presence of ATP incubated for 1 hr by FRET based LANCE Ultra KinaSelect screen assay", "assay_type": "protein-complex assay", "in_short": "as §1"}, "MCF7": {"tested_on": "MCF7", "test": "Induction of apoptosis in human MCF7 cells at 10 uM incubated for 24 hrs by Annexin V-FITC/PI staining based flow cytometric analysis", "assay_type": "functional, cell-based", "in_short": "(§2)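 Cells grown at 37°C, 5% CO2 (A549, HeLa, MCF7 in DMEM high glucose; HCT116 in McCoy's 5A; THP1 and primary AML M4 apheresis blasts in RPMI1640), exposed to inhibitor or DMSO for 24 h. Apoptotic fraction by flow cytometry after annexin V-fluorescein/propidium iodide double staining. Means ± SD of three biological replicates; AML blasts from one patient, three technical replicates. Student's t-test versus DMSO/untreated.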"}, "[5]": {"test": "Selectivity ratio of IC50 for inhibition of CDK9/Cyclin T1 (unknown origin) to IC50 for inhibition of CDK2/Cyclin A (unknown origin)"}, "[6]": {"target": "Cyclin-dependent kinase 9 (Homo sapiens) (UniProt P50750)", "test": "Inhibition of CDK9 in human THP-1 cells assessed as downregulation of MED1 mRNA expression by RT-qPCR analysis", "assay_type": "cell-based"}, "[7]": {"target": "Cyclin-dependent kinase 9 (Homo sapiens) (UniProt P50750)", "test": "Inhibition of CDK9 in human HeLa cells assessed as downregulation of Serine 5 phosphorylation at 10 uM incubated for 60 mins by Western blotting analysis", "assay_type": "cell-based"}, "CDK7/Cyclin H/MNAT1 [8]": {"target": "T1, CDK7/Cyclin H/MNAT1 (Homo sapiens, UniProt P50613)", "T1 sequence (P51946 whole entry)": "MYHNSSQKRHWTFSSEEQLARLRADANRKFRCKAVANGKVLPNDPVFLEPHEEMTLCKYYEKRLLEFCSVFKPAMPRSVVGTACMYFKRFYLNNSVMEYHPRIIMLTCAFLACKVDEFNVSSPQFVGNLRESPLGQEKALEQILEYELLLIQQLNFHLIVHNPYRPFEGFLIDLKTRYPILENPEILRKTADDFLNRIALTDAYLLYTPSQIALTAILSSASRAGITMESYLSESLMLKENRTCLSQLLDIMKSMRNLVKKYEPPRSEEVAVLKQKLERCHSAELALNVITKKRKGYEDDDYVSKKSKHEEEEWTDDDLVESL", "T1 sequence (P50613 whole entry)": "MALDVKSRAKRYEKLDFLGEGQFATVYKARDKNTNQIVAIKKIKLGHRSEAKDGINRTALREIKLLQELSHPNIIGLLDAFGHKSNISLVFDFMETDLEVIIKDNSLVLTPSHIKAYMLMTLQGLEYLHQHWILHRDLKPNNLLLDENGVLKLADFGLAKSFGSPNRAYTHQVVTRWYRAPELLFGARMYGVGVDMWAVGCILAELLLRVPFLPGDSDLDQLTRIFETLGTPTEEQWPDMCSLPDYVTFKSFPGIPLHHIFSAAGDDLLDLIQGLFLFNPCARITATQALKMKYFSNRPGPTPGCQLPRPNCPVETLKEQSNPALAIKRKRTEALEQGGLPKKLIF", "T1 sequence (P51948 whole entry, further chain)": "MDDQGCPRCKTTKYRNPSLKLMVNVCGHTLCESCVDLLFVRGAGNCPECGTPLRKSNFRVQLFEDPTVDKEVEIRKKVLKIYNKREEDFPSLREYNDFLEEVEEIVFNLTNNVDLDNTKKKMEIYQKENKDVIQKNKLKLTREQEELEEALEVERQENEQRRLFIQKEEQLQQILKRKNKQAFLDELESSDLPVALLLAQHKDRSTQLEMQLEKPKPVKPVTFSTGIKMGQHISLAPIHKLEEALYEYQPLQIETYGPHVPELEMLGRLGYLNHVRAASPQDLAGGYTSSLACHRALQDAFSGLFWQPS", "test": "Displacement of kinase tracer 236 from CDK7/Cyclin H/MAT1 (unknown origin) assessed as dissociation constant incubated for 1 hr by LanthScreen Eu kinase binding assay", "assay_type": "protein-complex assay"}, "CDK7/Cyclin H/MNAT1 [9]": {"target": "T1, CDK7/Cyclin H/MNAT1", "test": "Inhibition of CDK7/Cyclin H/MAT1 (unknown origin) using ULight MBP peptide as substrate in presence of ATP incubated for 1 hr by FRET based LANCE Ultra KinaSelect screen assay", "assay_type": "protein-complex assay"}, "[10]": {"test": "Inhibition of CDK2/Cyclin A (unknown origin) using ULight MBP peptide as substrate in presence of ATP incubated for 1 hr by FRET based LANCE Ultra KinaSelect screen assay", "set-up": "species or system Homo sapiens", "in_short": "as §1"}, "[11]": {"target": "Cyclin-dependent kinase 9 (Homo sapiens) (UniProt P50750)", "test": "Inhibition of CDK9 in human MCF7 cells assessed as upregulation of p53 phosphorylation at Ser392 at 10 uM incubated for 4 hrs by Western blotting analysis", "assay_type": "cell-based"}, "[12]": {"test": "Selectivity ratio of IC50 for inhibition of CDK9/Cyclin T1 (unknown origin) to IC50 for inhibition of CDK7/Cyclin H/MAT1 (unknown origin)"}, "A549": {"tested_on": "A549", "test": "Induction of apoptosis in human A549 cells at 15 uM incubated for 24 hrs by Annexin V-FITC/PI staining based flow cytometric analysis", "assay_type": "functional, cell-based", "in_short": "as §2"}, "[13]": {"target": "Cyclin-dependent kinase 9 (Homo sapiens) (UniProt P50750)", "test": "Inhibition of CDK9 in human MCF7 cells assessed as upregulation of p53 protein at 10 uM incubated for 4 hrs by Western blotting analysis", "assay_type": "cell-based"}, "[14]": {"target": "Cyclin-dependent kinase 9 (Homo sapiens) (UniProt P50750)", "test": "Inhibition of CDK9 in human A549 cells assessed as downregulation of RPL3 mRNA expression at 2 to 6 uM incubated for 90 mins by RT-qPCR analysis relative to control", "assay_type": "cell-based", "conditions": "dose 2-6 µM"}, "HEK-293T": {"tested_on": "HEK-293T", "test": "Inhibition of transcription in human HEK293T cells nuclear extract fused with Gal4-VP16 at 10 uM in presence of ATP and KCL by phosphorimaging analysis", "assay_type": "functional, subcellular", "conditions": "Nucleus", "in_short": "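In vitro transcription from the adenovirus core promoter (Gal-ML, 380 bp G-free cassette), soluble or bead-immobilised template, using HEK293T nuclear extract supplemented with recombinant Gal4-VP16. ATP 60 μM (low), 100 μM, or 500 μM (high); magnesium varied in one series. Transcripts quantified by phosphorimaging.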"}, "[15]": {"target": "Cyclin-dependent kinase 9 (Homo sapiens) (UniProt P50750)", "test": "Inhibition of CDK9 in human HeLa cells assessed as upregulation of serine 5 phosphorylation at 10 uM incubated for 1 hr by chromatin immunoprecipitation assay", "assay_type": "cell-based"}, "[16]": {"target": "Cyclin-dependent kinase 9 (Homo sapiens) (UniProt P50750)", "test": "Inhibition of CDK9 in human THP-1 cells assessed as downregulation of RPS15 mRNA expression by RT-qPCR analysis", "assay_type": "cell-based"}, "[17]": {"target": "Tyrosine-protein kinase ABL2 (Homo sapiens, UniProt P42684)", "sequence (P42684 whole entry)": "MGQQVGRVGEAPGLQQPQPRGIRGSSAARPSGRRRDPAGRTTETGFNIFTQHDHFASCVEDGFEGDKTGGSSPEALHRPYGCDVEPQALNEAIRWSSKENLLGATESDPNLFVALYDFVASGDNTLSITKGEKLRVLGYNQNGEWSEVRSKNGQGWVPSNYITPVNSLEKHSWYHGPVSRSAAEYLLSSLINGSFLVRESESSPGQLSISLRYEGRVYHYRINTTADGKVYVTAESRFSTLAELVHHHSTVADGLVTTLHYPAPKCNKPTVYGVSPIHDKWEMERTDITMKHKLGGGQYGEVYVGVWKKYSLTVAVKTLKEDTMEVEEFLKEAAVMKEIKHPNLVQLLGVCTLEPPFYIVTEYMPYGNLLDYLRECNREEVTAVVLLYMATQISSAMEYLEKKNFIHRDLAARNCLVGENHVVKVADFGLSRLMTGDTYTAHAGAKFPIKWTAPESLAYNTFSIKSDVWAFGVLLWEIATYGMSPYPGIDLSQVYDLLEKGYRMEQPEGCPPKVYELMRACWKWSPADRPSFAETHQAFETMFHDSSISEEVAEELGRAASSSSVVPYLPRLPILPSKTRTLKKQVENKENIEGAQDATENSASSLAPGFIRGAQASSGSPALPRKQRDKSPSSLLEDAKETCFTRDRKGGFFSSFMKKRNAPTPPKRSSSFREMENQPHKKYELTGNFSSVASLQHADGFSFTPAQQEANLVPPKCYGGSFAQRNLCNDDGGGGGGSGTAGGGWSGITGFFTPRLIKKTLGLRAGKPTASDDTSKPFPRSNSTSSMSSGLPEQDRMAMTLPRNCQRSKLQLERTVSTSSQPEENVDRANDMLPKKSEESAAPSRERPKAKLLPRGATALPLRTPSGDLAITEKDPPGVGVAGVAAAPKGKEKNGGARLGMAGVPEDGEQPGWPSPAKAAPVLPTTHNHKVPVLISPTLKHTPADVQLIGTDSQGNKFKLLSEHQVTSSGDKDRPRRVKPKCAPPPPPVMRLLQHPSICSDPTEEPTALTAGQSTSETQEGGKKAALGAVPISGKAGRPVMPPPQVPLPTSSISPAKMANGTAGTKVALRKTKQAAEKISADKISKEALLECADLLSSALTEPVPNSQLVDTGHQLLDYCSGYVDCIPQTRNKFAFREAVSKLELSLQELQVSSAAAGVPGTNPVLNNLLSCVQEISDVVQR", "test": "Inhibition of ABL2 (unknown origin) incubated for 120 mins in presence of 33P-ATP by radiometric kinase assay", "in_short": "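Radiometric panel assay, 10-dose mode: serial dilutions from […], in duplicate, at 1 μM ATP. Incubated 120 min at room temperature, then spotted on P81 paper, acid-washed and counted. Values are means.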"}, "THP-1": {"tested_on": "THP-1", "test": "Induction of apoptosis in human THP-1 cells at 10 uM incubated for 24 hrs by Annexin V-FITC/PI staining based flow cytometric analysis relative to control", "assay_type": "functional", "in_short": "as §2"}, "[18]": {"target": "Cyclin-dependent kinase 9 (Homo sapiens) (UniProt P50750)", "test": "Inhibition of CDK9 in human A549 cells assessed as downregulation of CCND1 mRNA expression at 2 to 6 uM incubated for 90 mins by RT-qPCR analysis relative to control", "assay_type": "cell-based", "conditions": "dose 2-6 µM"}, "[19]": {"target": "Cyclin-dependent kinase 9 (Mus musculus) (UniProt Q99J95)", "sequence (Q99J95 whole entry)": "as the sequence (P50750 whole entry) above, with S17T, R37K, K40Q, N258K, Y262F counted along it", "test": "Inhibition of CDK9 in mouse Embryonic stem cell assessed as downregulation of Serine 2 phosphorylation by measuring fold decrease at 10 uM incubated for 90 mins by Western blotting analysis", "assay_type": "cell-based", "in_short": "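Mouse embryonic stem cells treated with 10 μM inhibitor or DMSO for 90 or 180 min; whole-cell Western blot for RNAPII CTD Ser2-P. Band signals quantified densitometrically and normalised to total RNAPII.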"}, "[20]": {"target": "Calcium/calmodulin-dependent protein kinase type IV (Homo sapiens, UniProt Q16566)", "sequence (Q16566 whole entry)": "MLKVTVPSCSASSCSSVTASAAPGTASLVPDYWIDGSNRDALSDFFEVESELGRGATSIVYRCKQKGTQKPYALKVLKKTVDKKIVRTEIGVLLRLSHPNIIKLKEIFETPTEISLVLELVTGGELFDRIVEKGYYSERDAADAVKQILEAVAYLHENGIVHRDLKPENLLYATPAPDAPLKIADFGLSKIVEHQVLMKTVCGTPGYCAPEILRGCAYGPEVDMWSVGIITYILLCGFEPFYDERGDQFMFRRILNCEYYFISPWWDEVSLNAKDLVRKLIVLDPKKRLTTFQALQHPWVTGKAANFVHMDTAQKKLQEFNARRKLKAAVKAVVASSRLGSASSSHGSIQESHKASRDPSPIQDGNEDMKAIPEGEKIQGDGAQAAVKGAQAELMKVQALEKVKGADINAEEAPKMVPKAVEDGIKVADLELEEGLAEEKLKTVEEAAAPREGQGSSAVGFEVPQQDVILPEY", "test": "Inhibition of CAMK4 (unknown origin) incubated for 120 mins in presence of 33P-ATP by radiometric kinase assay"}}, "note": "Calls of active or inactive are those of the source. No cut-off for these calls is given here."}
{"compound": "COc1ccccc1-c1cc(Nc2cccc(NS(C)(=O)=O)c2)ncn1", "values": [{"measurement": "IC50", "setting": "[1]", "value": 5.51, "unit": "µM"}, {"measurement": "Ratio IC50", "setting": "[2]", "value": 125}, {"measurement": "inhibition", "setting": "[3]", "value": "inactive"}, {"measurement": "Activity", "setting": "[4]", "value": 9.5, "unit": "%"}, {"measurement": "IC50", "setting": "CDK6/cyclin D3", "value": "> 10", "unit": "µM"}, {"measurement": "Activity", "setting": "MCF7", "value": "Active"}, {"measurement": "Ratio IC50", "setting": "[5]", "value": 55}, {"measurement": "inhibition", "setting": "[6]", "value": "Active"}, {"measurement": "inhibition", "setting": "[7]", "value": "inactive"}, {"measurement": "Kd", "setting": "CDK7/Cyclin H/MNAT1 [8]", "value": 16, "unit": "µM"}, {"measurement": "IC50", "setting": "CDK7/Cyclin H/MNAT1 [9]", "value": "> 10", "unit": "µM"}, {"measurement": "IC50", "setting": "[10]", "value": 2.44, "unit": "µM"}, {"measurement": "inhibition", "setting": "[11]", "value": "Active"}, {"measurement": "Ratio IC50", "setting": "[12]", "value": "> 227"}, {"measurement": "Activity", "setting": "A549", "value": "Active"}, {"measurement": "inhibition", "setting": "[13]", "value": "Active"}, {"measurement": "inhibition", "setting": "[14]", "value": 50, "unit": "%"}, {"measurement": "inhibition", "setting": "HEK-293T", "value": "Active"}, {"measurement": "inhibition", "setting": "[15]", "value": "Active"}, {"measurement": "inhibition", "setting": "[16]", "value": "Active"}, {"measurement": "IC50", "setting": "[17]", "value": 3.64, "unit": "µM"}, {"measurement": "Activity", "setting": "THP-1", "value": 45, "unit": "%"}, {"measurement": "inhibition", "setting": "[18]", "value": 50, "unit": "%"}, {"measurement": "fold change (FC)", "setting": "[19]", "value": 1.6}, {"measurement": "IC50", "setting": "[20]", "value": "> 20", "unit": "µM"}]}
